According to ChEMBL document CHEMBL2093137, “WHO-TDR NTD Screening”:
Converted amounts (≈) assume the structure as drawn.

Assays:
[1] = test system: Onchocerca lienalis; test: WHO-TDR: Onchocerciasis; format: functional; set-up: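 at 12.5 µM on microfilariae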
Summary of the method: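 Percent inhibition and IC50 describe activity against microfilariae of Onchocerca ochengi or Onchocerca lienalis, used as animal-pathogen substitutes for the human parasite. The compounds tested made up a 10,000-member diverse library from Life Chemicals.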

[2] = test system: Trypanosoma cruzi; test: WHO-TDR: Chagas disease; format: functional, organism-based, Homo sapiens; settings: MRC5
Summary of the method: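 A diverse library of 10,000 compounds from Life Chemicals, filtered for drug-likeness and reactive groups, was screened against intracellular amastigotes of Trypanosoma cruzi Tulahuen CL2 beta-galactosidase strain. The parasites were grown in MRC-5SV2 human lung fibroblast host cells, and a reference drug served as positive control under previously published standard procedures. Antiparasitic potency is given as IC50.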

[3] = test system: Schistosoma mansoni; test: WHO-TDR: Schistosomiasis; format: functional; set-up: concentration or dose not given beside the values
Summary of the method: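 Percent inhibition and IC50 describe activity against whole Schistosoma mansoni worms of the Puerto Rican strain, tested as larvae and/or adults. The compounds screened were a diverse set of 10,000 from Life Chemicals, filtered for drug-likeness and reactive groups. Testing followed previously published standard procedures, with a reference drug as positive control.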

[4] = WHO-TDR: Cytotoxicity; format: toxicity, cell-based; settings: human, MRC5 cells
[5] = test system: Trypanosoma brucei brucei; test: WHO-TDR: Human African Trypanosomiasis (HAT); format: functional, organism-based; settings: Squib-427
Summary of the method: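 Values are IC50 figures for antiparasitic potency. They come from a whole-organism screen of 10,000 diverse Life Chemicals compounds against bloodstream-form Trypanosoma brucei (Squib 427 strain).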

[6] = test system: Leishmania infantum; test: WHO-TDR: Leishmaniasis; format: functional, organism-based, Mus musculus; settings: Macrophage
Summary of the method: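 Values are IC50 figures for antiparasitic potency. They come from a whole-organism screen of a 10,000-compound diverse Life Chemicals library against Leishmania infantum MHOM/MA(BE)/67 amastigotes inside murine peritoneal macrophage host cells.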

[7] = test system: Plasmodium falciparum K1; test: WHO-TDR: Malaria; format: functional, organism-based, Homo sapiens; settings: Erythrocyte
Summary of the method: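 Values are IC50 figures for antiplasmodial potency. They come from a whole-organism screen of 10,000 diverse Life Chemicals compounds against Plasmodium falciparum K1 growing inside human red blood cells, run by previously published standard procedures.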

O=C(CSc1ccc2nnc(-c3ccccn3)n2n1)NCC1CCCO1 (stereo not drawn)
% Inhibition [1]: 0%
IC50 [2]: 5.24 µg/mL (≈ 14.1 µM)
% Inhibition [3]: 0%
IC50 [4]: > 11.1 µg/mL
IC50 [5]: 3.3 µg/mL (≈ 8.9 µM)
IC50 [6]: 0.392 µg/mL (≈ 1.06 µM)
IC50 [7]: 3.16 µg/mL (≈ 8.53 µM)

COc1ccccc1N1CCN(C(CNS(=O)(=O)c2c(C)cc(C)cc2C)c2cccnc2)CC1 (stereo not drawn)
% Inhibition [1]: 86.7%
IC50 [2]: 0.929 µg/mL (≈ 1.88 µM)
% Inhibition [3]: 0%
IC50 [4]: > 14.8 µg/mL
IC50 [5]: 4.8 µg/mL (≈ 9.71 µM)
IC50 [6]: > 14.8 µg/mL
IC50 [7]: 0.78 µg/mL (≈ 1.58 µM)

O=C(Cc1ccccc1)Nc1nnc(SCC(=O)NC2CCCC2)s1
% Inhibition [1]: 6.7%
IC50 [2]: 4.16 µg/mL (≈ 11.1 µM)
% Inhibition [3]: 0%
IC50 [4]: 3.82 µg/mL (≈ 10.1 µM)
IC50 [5]: 0.382 µg/mL (≈ 1.01 µM)
IC50 [6]: 3.96 µg/mL (≈ 10.5 µM)
IC50 [7]: 0.609 µg/mL (≈ 1.62 µM)

CCOC(=O)c1c(NC(=O)Cn2c(-n3nc(C)cc3C)nc(CC)cc2=O)sc2c1CCCCC2
% Inhibition [1]: 0%
IC50 [2]: 0.724 µg/mL (≈ 1.45 µM)
% Inhibition [3]: 0%
IC50 [4]: > 14.9 µg/mL
IC50 [5]: > 14.9 µg/mL
IC50 [6]: > 14.9 µg/mL
IC50 [7]: 4.44 µg/mL (≈ 8.93 µM)

CN(C)S(=O)(=O)c1ccc(C(=O)Nc2nnc(SCC(=O)NCc3ccco3)s2)cc1
% Inhibition [1]: 6.7%
IC50 [2]: 0.933 µg/mL (≈ 1.94 µM)
% Inhibition [3]: 0%
IC50 [4]: 3.06 µg/mL (≈ 6.36 µM)
IC50 [5]: 5.04 µg/mL (≈ 10.5 µM)
IC50 [6]: 5.04 µg/mL (≈ 10.5 µM)
IC50 [7]: 2.42 µg/mL (≈ 5.03 µM)

CCOC(=O)c1c(NC(=O)Cn2c(-n3nc(C)cc3C)nc(CC)cc2=O)sc2c1CCC2
% Inhibition [1]: 0%
IC50 [2]: 0.749 µg/mL (≈ 1.6 µM)
% Inhibition [3]: 0%
IC50 [4]: > 14.1 µg/mL
IC50 [5]: > 14.1 µg/mL
IC50 [6]: 4.56 µg/mL (≈ 9.71 µM)
IC50 [7]: 4.68 µg/mL (≈ 9.97 µM)

NC(=O)c1ccc(NC(=O)c2c[nH]c(=O)n(-c3ccc(F)cc3)c2=O)cc1
% Inhibition [1]: 0%
IC50 [2]: > 11 µg/mL
% Inhibition [3]: 0%
IC50 [4]: > 11 µg/mL
IC50 [5]: > 11 µg/mL
IC50 [6]: 0.358 µg/mL (≈ 0.971 µM)
IC50 [7]: > 11 µg/mL

O=C(NCCc1csc(-c2ccccc2)n1)C1CCCC1
% Inhibition [1]: 0%
IC50 [2]: 0.345 µg/mL (≈ 1.15 µM)
% Inhibition [3]: 0%
IC50 [4]: > 9.01 µg/mL
IC50 [5]: 0.152 µg/mL (≈ 0.506 µM)
IC50 [6]: > 9.01 µg/mL
IC50 [7]: > 9.01 µg/mL

Cc1onc(-c2ccccc2Cl)c1C(=O)Nc1nnc(SCC(=O)Nc2ccc3c(c2)OCO3)s1
% Inhibition [1]: 13.3%
IC50 [2]: 3.2 µg/mL (≈ 6.05 µM)
% Inhibition [3]: 0%
IC50 [4]: 2.1 µg/mL (≈ 3.96 µM)
IC50 [5]: 0.483 µg/mL (≈ 0.911 µM)
IC50 [6]: 0.791 µg/mL (≈ 1.49 µM)
IC50 [7]: 1.16 µg/mL (≈ 2.2 µM)

COc1ccc(C(=O)Nc2nnc(SCC(=O)NCc3ccccc3Cl)s2)c(OC)c1
% Inhibition [1]: 0%
IC50 [2]: > 14.4 µg/mL
% Inhibition [3]: 100%
IC50 [4]: > 14.4 µg/mL
IC50 [5]: 4.66 µg/mL (≈ 9.73 µM)
IC50 [6]: > 14.4 µg/mL
IC50 [7]: 3.64 µg/mL (≈ 7.61 µM)

CCS(=O)(=O)c1ccc(-c2cccc(NC(=O)c3cc(Cl)ccc3Cl)c2)nn1
% Inhibition [1]: 0%
IC50 [2]: > 13.1 µg/mL
% Inhibition [3]: 100%
IC50 [4]: > 13.1 µg/mL
IC50 [5]: > 13.1 µg/mL
IC50 [6]: 4.24 µg/mL (≈ 9.71 µM)
IC50 [7]: > 13.1 µg/mL

CCOC(=O)N1CCc2c(sc(NC(=O)C3COc4ccccc4O3)c2C(N)=O)C1 (stereo not drawn)
% Inhibition [1]: 13.3%
IC50 [2]: > 12.9 µg/mL
% Inhibition [3]: 66%
IC50 [4]: > 12.9 µg/mL
IC50 [5]: > 12.9 µg/mL
IC50 [6]: > 12.9 µg/mL
IC50 [7]: > 12.9 µg/mL

O=C(Nc1nnc(SCc2ccccc2Cl)s1)C1CCCCC1
% Inhibition [1]: 0%
IC50 [2]: 4.94 µg/mL (≈ 13.4 µM)
% Inhibition [3]: 0%
IC50 [4]: > 11 µg/mL
IC50 [5]: 0.356 µg/mL (≈ 0.967 µM)
IC50 [6]: 5.1 µg/mL (≈ 13.9 µM)
IC50 [7]: 1.45 µg/mL (≈ 3.95 µM)

O=C(CSc1nnc(NC(=O)COc2ccc(Cl)cc2)s1)NCc1ccc2c(c1)OCO2
% Inhibition [1]: 13.3%
IC50 [2]: 0.433 µg/mL (≈ 0.879 µM)
% Inhibition [3]: 0%
IC50 [4]: 3.34 µg/mL (≈ 6.77 µM)
IC50 [5]: 4.51 µg/mL (≈ 9.14 µM)
IC50 [6]: 0.451 µg/mL (≈ 0.914 µM)
IC50 [7]: 1.72 µg/mL (≈ 3.48 µM)

COC(=O)c1c(NC(=O)c2nc3ccccc3s2)sc2c1CC(C)(C)NC2(C)C
% Inhibition [1]: -1%
IC50 [2]: > 12.9 µg/mL
% Inhibition [3]: 0%
IC50 [4]: > 12.9 µg/mL
IC50 [5]: 0.216 µg/mL (≈ 0.503 µM)
IC50 [6]: > 12.9 µg/mL
IC50 [7]: > 12.9 µg/mL

CCCS(=O)(=O)Nc1ccc(Nc2nc(C)cc(N(C)C)n2)cc1
% Inhibition [1]: 0%
IC50 [2]: 0.335 µg/mL (≈ 0.959 µM)
% Inhibition [3]: 0%
IC50 [4]: > 10.5 µg/mL
IC50 [5]: > 10.5 µg/mL
IC50 [6]: > 10.5 µg/mL
IC50 [7]: > 10.5 µg/mL

CN(CC1CCCO1)S(=O)(=O)c1ccc(C(=O)Nc2nc3cc4c(cc3s2)OCCO4)cc1 (stereo not drawn)
% Inhibition [1]: 20%
IC50 [2]: 5.16 µg/mL (≈ 10.5 µM)
% Inhibition [3]: 100%
IC50 [4]: > 9.82 µg/mL
IC50 [5]: 3.69 µg/mL (≈ 7.54 µM)
IC50 [6]: > 9.82 µg/mL
IC50 [7]: 4.26 µg/mL (≈ 8.71 µM)

CC(C)(C)C(=O)Nc1nnc(SCC(=O)Nc2ccc(Cl)c(Cl)c2)s1
% Inhibition [1]: 0%
IC50 [2]: 4.66 µg/mL (≈ 11.1 µM)
% Inhibition [3]: 0%
IC50 [4]: 2.84 µg/mL (≈ 6.78 µM)
IC50 [5]: 0.456 µg/mL (≈ 1.09 µM)
IC50 [6]: 4.51 µg/mL (≈ 10.7 µM)
IC50 [7]: 1.13 µg/mL (≈ 2.69 µM)

O=C(Nc1ccc(-c2cn3c(n2)SCC3)cc1)C1CCCC1
% Inhibition [1]: 0%
IC50 [2]: > 9.4 µg/mL
% Inhibition [3]: 0%
IC50 [4]: > 9.4 µg/mL
IC50 [5]: > 9.4 µg/mL
IC50 [6]: 0.304 µg/mL (≈ 0.97 µM)
IC50 [7]: 9.4 µg/mL (≈ 30 µM)

O=C(CSc1nc2ccccc2nc1O)Nc1ccccc1C(=O)c1ccccc1
% Inhibition [1]: 26.7%
IC50 [2]: > 12.5 µg/mL
% Inhibition [3]: 0%
IC50 [4]: > 12.5 µg/mL
IC50 [5]: > 12.5 µg/mL
IC50 [6]: 1.97 µg/mL (≈ 4.75 µM)
IC50 [7]: > 12.5 µg/mL

O=C(CSc1nnc(NC(=O)c2cc(Cl)ccc2Cl)s1)Nc1ccc2c(c1)OCO2
% Inhibition [1]: 13.3%
IC50 [2]: 0.409 µg/mL (≈ 0.847 µM)
% Inhibition [3]: 0%
IC50 [4]: 1.94 µg/mL (≈ 4.02 µM)
IC50 [5]: 4.25 µg/mL (≈ 8.8 µM)
IC50 [6]: 4.25 µg/mL (≈ 8.8 µM)
IC50 [7]: 8.18 µg/mL (≈ 16.9 µM)

COc1ccc(-c2nnc(NC(=O)c3cccc(C(F)(F)F)c3)o2)cc1
% Inhibition [1]: 0%
IC50 [2]: 0.844 µg/mL (≈ 2.32 µM)
% Inhibition [3]: 0%
IC50 [4]: 10.1 µg/mL (≈ 27.9 µM)
IC50 [5]: > 10.9 µg/mL
IC50 [6]: > 10.9 µg/mL
IC50 [7]: > 10.9 µg/mL

COC(=O)c1ccc(NC(=O)CSc2nnc(NC(=O)c3cc(Cl)ccc3OC)s2)cc1
% Inhibition [1]: 0%
IC50 [2]: 4.49 µg/mL (≈ 9.11 µM)
% Inhibition [3]: 16.7%
IC50 [4]: 4.1 µg/mL (≈ 8.31 µM)
IC50 [5]: 0.435 µg/mL (≈ 0.882 µM)
IC50 [6]: 4.24 µg/mL (≈ 8.61 µM)
IC50 [7]: 0.324 µg/mL (≈ 0.657 µM)

Cn1cc(S(=O)(=O)N2CCN(C(c3ccccc3)c3ccccc3)CC2)c(=O)n(C)c1=O
% Inhibition [1]: 0%
IC50 [2]: 0.34 µg/mL (≈ 0.749 µM)
% Inhibition [3]: 0%
IC50 [4]: > 11.5 µg/mL
IC50 [5]: 2.16 µg/mL (≈ 4.75 µM)
IC50 [6]: 3.65 µg/mL (≈ 8.02 µM)
IC50 [7]: > 11.5 µg/mL
